Reference: article PMC3004996 (Bioconjugate chemistry, 2010)
Read-outs that look alike come from different tables or passages of the source. Bridge positions count the residues as written; N and C are the ends. Ends that are not written are not given here. Peptide text beside a SMILES is read from it. * marks the point of attachment. DOTA = O=C(O)CN1CCN(CC(=O)O)CCN(CC(=O)*)CCN(CC(=O)O)CC1

Key:
[1] = molecular target: integrin αvβ3 (Homo sapiens) (UniProt P06756); conditions: cited from earlier work
integrin αvβ3 (Homo sapiens), sequence (P06756 31-1048, chain 1 of 2): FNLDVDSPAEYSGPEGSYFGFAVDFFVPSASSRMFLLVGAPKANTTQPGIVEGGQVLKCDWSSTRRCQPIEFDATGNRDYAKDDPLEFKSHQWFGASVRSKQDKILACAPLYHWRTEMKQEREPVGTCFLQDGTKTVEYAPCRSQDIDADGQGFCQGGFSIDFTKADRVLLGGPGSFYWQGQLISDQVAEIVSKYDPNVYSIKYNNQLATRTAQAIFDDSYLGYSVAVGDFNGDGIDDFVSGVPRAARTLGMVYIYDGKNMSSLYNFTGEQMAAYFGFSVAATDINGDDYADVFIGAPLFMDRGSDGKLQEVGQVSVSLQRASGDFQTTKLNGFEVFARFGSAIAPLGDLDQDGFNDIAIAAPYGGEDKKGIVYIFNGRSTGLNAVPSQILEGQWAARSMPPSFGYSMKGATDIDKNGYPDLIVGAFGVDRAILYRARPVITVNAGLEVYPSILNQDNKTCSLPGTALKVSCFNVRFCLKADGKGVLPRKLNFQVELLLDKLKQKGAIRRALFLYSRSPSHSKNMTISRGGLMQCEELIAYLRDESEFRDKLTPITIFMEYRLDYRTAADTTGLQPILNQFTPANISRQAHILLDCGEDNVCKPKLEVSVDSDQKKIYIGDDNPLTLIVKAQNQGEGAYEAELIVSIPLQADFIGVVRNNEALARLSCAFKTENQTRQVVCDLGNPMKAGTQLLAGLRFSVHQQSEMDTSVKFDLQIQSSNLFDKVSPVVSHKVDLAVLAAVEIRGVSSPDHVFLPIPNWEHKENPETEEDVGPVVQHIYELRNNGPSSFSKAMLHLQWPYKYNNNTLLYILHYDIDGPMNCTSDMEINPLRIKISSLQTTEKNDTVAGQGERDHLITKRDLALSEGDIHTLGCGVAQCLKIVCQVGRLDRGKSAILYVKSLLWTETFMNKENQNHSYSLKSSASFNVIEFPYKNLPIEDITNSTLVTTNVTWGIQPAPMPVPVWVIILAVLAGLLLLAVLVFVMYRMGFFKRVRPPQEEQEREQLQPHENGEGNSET
integrin αvβ3 (Homo sapiens), sequence (P05106 27-788, chain 2 of 2, further chain): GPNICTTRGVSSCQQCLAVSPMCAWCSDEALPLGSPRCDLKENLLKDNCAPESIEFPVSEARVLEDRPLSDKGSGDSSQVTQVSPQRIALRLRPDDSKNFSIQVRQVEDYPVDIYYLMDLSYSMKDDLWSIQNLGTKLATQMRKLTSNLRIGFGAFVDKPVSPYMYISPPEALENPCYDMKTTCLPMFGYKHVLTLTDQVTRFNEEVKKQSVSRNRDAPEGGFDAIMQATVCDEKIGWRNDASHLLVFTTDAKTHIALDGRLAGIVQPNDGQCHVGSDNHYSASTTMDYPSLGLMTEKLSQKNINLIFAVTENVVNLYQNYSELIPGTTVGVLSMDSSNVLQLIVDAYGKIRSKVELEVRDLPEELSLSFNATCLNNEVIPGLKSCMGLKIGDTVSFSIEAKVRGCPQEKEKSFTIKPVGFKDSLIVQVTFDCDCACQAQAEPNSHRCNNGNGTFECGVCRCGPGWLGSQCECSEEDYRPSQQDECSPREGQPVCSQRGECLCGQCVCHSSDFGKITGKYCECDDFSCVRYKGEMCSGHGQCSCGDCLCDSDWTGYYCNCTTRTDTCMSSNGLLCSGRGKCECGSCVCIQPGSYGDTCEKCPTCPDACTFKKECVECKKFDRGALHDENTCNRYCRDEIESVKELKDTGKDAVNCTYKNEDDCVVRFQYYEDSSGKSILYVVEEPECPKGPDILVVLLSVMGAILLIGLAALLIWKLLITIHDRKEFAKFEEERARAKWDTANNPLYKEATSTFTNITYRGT

[2] = MicroPET imaging of MDA-MB-435 xenografts; assay type: in vivo; conditions: female, athymic nude (nu/nu), mouse, tumor (MDA-MB-435 xenograft), iv, total radioactivity
In short: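 MDA-MB-435 cells were grown in Leibovitz L-15 with 10% FBS, and 5 × 10⁶ cells in PBS were implanted subcutaneously in the shoulder of 4-6-week female nude mice. At 8-10 mm tumor diameter, mice (n ≥ 3) received ~100 μCi (~0.5 nmol) labelled probe by tail vein. Imaging used microPET with 3 or 5 min static scans. ROI counts/g/min were converted to %ID/g assuming 1 g/mL, without attenuation correction. Blocking groups were co-injected with 330 μg unlabelled c(RGDyK).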

[3] = In vivo biodistribution, gamma counting of dissected tissue; conditions: nude (nu/nu), mouse, iv, 100 uCi, total radioactivity
In short: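 U87MG xenograft-bearing anesthetized nude mice received ~100 μCi (~0.5 nmol) of 64Cu/Cy5.5 dual-labelled test peptide by tail vein. They were euthanized at 1, 4 and 24 hr. Dissected tissues were weighed and gamma counted, calibrated against a pre-measured tracer aliquot, and normalized to whole body weight and residual tail activity. Values are %ID/g, mean and standard deviation of three mice.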

[4] = Stability in mouse serum, radio-HPLC; assay type: in vitro ADME; conditions: 50% mouse serum, 37 °C
[5] = In vivo metabolite analysis; design: species or system mouse; conditions: radio-HPLC and gamma counting
In short: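 Female athymic nude mice bearing subcutaneous shoulder U87MG xenografts (~10⁷ cells; tumors 8–10 mm) were anesthetized and given 200–400 μCi of ⁶⁴Cu-labeled test peptide by tail vein, then euthanized. Blood and tumor were suspended in ~500 μL PBS plus 500–1000 μL DMF and homogenized by mortar and pestle. Homogenates were passed through a 0.2 μm filter. Filtrates were run on reversed-phase HPLC, with 30 s fractions gamma-counted (cpm).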

[6] = tested on: U87MG cells; experiment: Cell binding and uptake study; assay type: cell-based, human; conditions: 5 × 10^5 U87MG cells, 1 μg c(RGDyK), 37 °C, 30, 60, 120 min
In short: (§1)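 Cells were suspended in integrin binding buffer (25 mM Tris pH 7.4, 150 mM NaCl, 2 mM CaCl₂, 1 mM MgCl₂, 1 mM MnCl₂, 0.1% BSA). They were incubated with the ⁶⁴Cu-labeled test peptide at 1.5 μCi/tube, with or without c(RGDyK). Cells were then washed three times with chilled PBS, pelleted and gamma-counted. Uptake is % of added radioactivity, in triplicate. U87MG were maintained in DMEM and MDA-MB-435 in L-15, each with 10% heat-inactivated FBS.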

[7] = tested on: MDA-MB-435 cells; experiment: Cell binding and uptake study; assay type: cell-based, human; conditions: 5 × 10^5 MDA-MB-435 cells, 37 °C, 30, 60, 120 min
In short: as §1

[8] = tested on: U87MG tumor xenografts; conditions: cited from earlier work
[9] = incubation in serum for 24 h; cited from earlier work
[10] = 1 hr after injection into mice; cited from earlier work
[11] = molecular target: αvβ3 integrin (Homo sapiens, UniProt P05106+P06756); conditions: read-out: KD for αvβ3 integrin; cited from earlier work
αvβ3 integrin, sequence (P06756 31-889 limits assumed): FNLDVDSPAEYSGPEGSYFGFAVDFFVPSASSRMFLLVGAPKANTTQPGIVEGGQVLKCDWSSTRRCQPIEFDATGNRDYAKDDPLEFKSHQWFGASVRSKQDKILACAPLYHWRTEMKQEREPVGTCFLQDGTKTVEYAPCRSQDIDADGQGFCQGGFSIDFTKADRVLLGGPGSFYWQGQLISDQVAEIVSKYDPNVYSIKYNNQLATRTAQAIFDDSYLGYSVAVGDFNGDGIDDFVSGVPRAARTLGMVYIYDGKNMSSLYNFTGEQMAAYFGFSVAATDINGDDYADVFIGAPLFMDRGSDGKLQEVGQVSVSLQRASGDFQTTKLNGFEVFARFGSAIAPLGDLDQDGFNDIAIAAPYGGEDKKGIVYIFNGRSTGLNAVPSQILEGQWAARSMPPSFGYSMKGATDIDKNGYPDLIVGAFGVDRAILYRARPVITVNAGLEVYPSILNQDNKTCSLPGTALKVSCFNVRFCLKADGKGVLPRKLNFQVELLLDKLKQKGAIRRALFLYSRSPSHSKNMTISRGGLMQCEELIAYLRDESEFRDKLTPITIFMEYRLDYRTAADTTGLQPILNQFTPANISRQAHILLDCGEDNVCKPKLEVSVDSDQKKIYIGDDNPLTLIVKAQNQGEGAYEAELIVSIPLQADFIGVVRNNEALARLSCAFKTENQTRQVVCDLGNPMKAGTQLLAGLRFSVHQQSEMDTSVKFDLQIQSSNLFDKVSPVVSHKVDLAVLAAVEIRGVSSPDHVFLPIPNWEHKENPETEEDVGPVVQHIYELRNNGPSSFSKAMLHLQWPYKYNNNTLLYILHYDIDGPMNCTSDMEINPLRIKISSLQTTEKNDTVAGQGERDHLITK
αvβ3 integrin, sequence (P06756 891-1048 partner limits assumed): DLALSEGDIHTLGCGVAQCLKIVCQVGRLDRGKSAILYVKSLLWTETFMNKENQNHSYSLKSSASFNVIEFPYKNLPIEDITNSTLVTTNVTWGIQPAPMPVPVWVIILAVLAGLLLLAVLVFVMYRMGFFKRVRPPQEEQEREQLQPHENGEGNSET
αvβ3 integrin, sequence (P05106 27-788): as the sequence (P05106 27-788, chain 2 of 2, further chain) above

echistatin, sequence (P17347 131-179): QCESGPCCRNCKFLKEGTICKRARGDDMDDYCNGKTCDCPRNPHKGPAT

For echistatin (from UniProt P17347), the Kd [1] is given as 0.4 nM.
`CCN1C(=CC=CC=CC2=[N+](CCCCCC(=O)NCCCC[C@H](NC(=O)CN3CCN(CC(=O)O)CCN(CC(=O)O)CCN(CC(=O)O)CC3)C(=O)NCC(=O)NCC(=O)N[C@@H](Cc3ccc(O)cc3)C(=O)NCC(=O)N[C@H]3CSSC[C@@H]4NC(=O)CNC(=O)[C@H](C)NC(=O)[C@H](CC(C)C)NC(=O)[C@@H]5CSSC[C@@H](C(=O)NCC(N)=O)NC(=O)[C@H](Cc6ccccc6)NC(=O)CNC(=O)[C@H](CC(N)=O)NC(=O)[C@@H]6CCCN6C(=O)CNC(=O)[C@H](CSSC[C@H](NC(=O)[C@H](CO)NC(=O)[C@H]([C@@H](C)O)NC(=O)[C@@H]6CCCN6C(=O)[C@H](C)NC(=O)[C@H](Cc6c[nH]c7ccccc67)NC(=O)[C@H](CC(=O)O)NC(=O)CNC(=O)[C@H](CCCNC(=N)N)NC(=O)CNC(=O)[C@H](CCC(N)=O)NC(=O)[C@@H]6CCCN6C3=O)C(=O)N[C@@H](CO)C(=O)N[C@@H](CCC(N)=O)C(=O)N[C@@H](CC(=O)O)C(=O)N[C@@H](CO)C(=O)N[C@@H](CC(=O)O)C(=O)N5)NC(=O)[C@H](C(C)C)NC4=O)c3ccc4c(S(=O)(=O)[O-])cc(S(=O)(=O)O)cc4c3C2(C)C)C(C)(C)c2c1ccc1c(S(=O)(=O)O)cc(S(=O)(=O)O)cc21` (single isomer, unassigned) [^64Cu-DOTA/Cy5.5-2.5D, ^64Cu-DOTA-Lys(Cy5.5)-Gly-Gly-Tyr-2.5D, metal not drawn] gave a tissue uptake at 1 h ([2]; 100 uCi) of 1.33 ± 0.02 %ID/g, a tissue uptake at 24 h ([2]; 100 uCi) of 1.01 ± 0.1 %ID/g and a tissue uptake at 1 h [2] of 0.82 ± 0.05 %ID/g. It also gave a tissue uptake at 24 h [2] of 0.6 ± 0.09 %ID/g, a tissue uptake ([3]; kidney, Kidney uptake, for 1-4 hr post injection, approximate) of roughly 80 %ID/g and a tissue uptake ([3]; liver, Liver uptake, at 1-24 hr post injection) of 4 to 7 %ID/g. The tissue uptake ([3]; liver, Liver uptake, at 1 and 4 hr post injection) was 4 to 7 %ID/g, the “Stability in mouse serum” value ([4]; 1 hr) was “minimal probe degradation” and the “Stability in mouse serum” value ([4]; 24 hr) was “intact probe was unrecoverable”. The “In vivo metabolic stability in tumor” value ([5]; U87MG tumor 1 hr post injection) was “significant breakdown of probe”, the “In vivo metabolic stability in kidney” value ([5]; kidney 1 hr post injection) was “intact probe was not able to be recovered” and the “In vivo metabolic stability in liver” value ([5]; liver 1 hr post injection) was “intact probe was not able to be recovered”. The “Cell binding and uptake with excess c(RGDyK)” value [6] was “blocked”, the “Cell binding and uptake with excess c(RGDyK)” value ([7]; 1 μg c(RGDyK)) was “blocked” and the “Cell binding and uptake, versus U87MG cells” value ([7]; 1.5 μCi/tube, IBB, gamma counter, triplicate) was “lower levels of probe uptake”.
For `CC(C)C[C@@H]1NC(=O)[C@@H]2CSSC[C@@H](C(=O)NCC(N)=O)NC(=O)[C@H](Cc3ccccc3)NC(=O)CNC(=O)[C@H](CC(N)=O)NC(=O)[C@@H]3CCCN3C(=O)CNC(=O)[C@@H]3CSSC[C@H](NC(=O)[C@H](CO)NC(=O)[C@H]([C@@H](C)O)NC(=O)[C@@H]4CCCN4C(=O)[C@H](C)NC(=O)[C@H](Cc4c[nH]c5ccccc45)NC(=O)[C@H](CC(=O)O)NC(=O)CNC(=O)[C@H](CCCNC(=N)N)NC(=O)CNC(=O)[C@H](CCC(N)=O)NC(=O)[C@@H]4CCCN4C(=O)[C@@H](NC(=O)CNC(=O)CN4CCN(CC(=O)O)CCN(CC(=O)O)CCN(CC(=O)O)CC4)CSSC[C@H](NC(=O)CNC(=O)[C@H](C)NC1=O)C(=O)N[C@@H](C(C)C)C(=O)N3)C(=O)N[C@@H](CO)C(=O)N[C@@H](CCC(N)=O)C(=O)N[C@@H](CC(=O)O)C(=O)N[C@@H](CO)C(=O)N[C@@H](CC(=O)O)C(=O)N2` [^64Cu-DOTA-2.5D, metal not drawn] ({DOTA}-GCPQGRGDWAPTSCSQDSDCLAGCVCGPNGFCG-NH2; disulfide 2-24, 14-26, 20-32), the Liver uptake ([8]; 1 to 4 hr post injection, previously observed) is listed as 1-2 %ID/g, the Kidney uptake ([8]; 1 hr post injection) is listed as 8.08 ± 0.67 %ID/g and the Kidney uptake ([8]; 4 hr post injection) is listed as 2.69 ± 0.48 %ID/g. The Kidney uptake ([8]; 24 hr post injection) was 1.25 ± 0.11 %ID/g, the Stability in serum [9] was “only minimal fragmentation” and the “In vivo metabolic stability in blood, tumor and kidneys” value [10] was “recovered intact”.
In the case of “ECESGPCCRNCKFLKEGTICKRARGDDMDDYCNGKTCDCPRNPHKGPAT (disulfide 2-11, 7-32, 8-37, 20-39 (inferred)) [Echistatin]”, the Kd [11] is listed as roughly 0.4 nM.
